From ChEMBL document CHEMBL3632558, “Synthesis, antimycobacterial and antibacterial activity of l-[(1R,2S)-2-fluorocyclopropyl]naphthyridone derivatives containing an oxime-functionalized pyrrolidine moiety” (2015)
In brackets after ≈: the same amount, converted by molar mass.

Key:
Type in all cases: functional
[1] = tested on: Mycobacterium tuberculosis; experiment: Antimycobacterial activity against Mycobacterium tuberculosis H37Rv ATCC 27294 by alamar blue assay
Outline: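 Microplate Alamar Blue Assay; MIC is the lowest concentration giving ≥90% reduction in fluorescence relative to the mean of replicate bacterium-only controls. MDR strain 6133 is resistant to isoniazid and rifampicin.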

[2] = tested on: Enterococcus faecium; experiment: Antibacterial activity against Enterococcus faecium 14-6 after 18 to 24 hrs
Outline: (§1)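 MIC by standard NCCLS reference procedure (M100-S11); lowest concentration of compound inhibiting visible bacterial growth after incubation at 35 °C for 18–24 h, read as complete inhibition of growth. Ciprofloxacin, levofloxacin and moxifloxacin run alongside as reference agents.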

[3] = tested on: Enterococcus faecium; experiment: Antibacterial activity against Enterococcus faecium 14-2 after 18 to 24 hrs; outline: as §1
[4] = tested on: Staphylococcus aureus; experiment: Antibacterial activity against methicillin-sensitive Staphylococcus aureus 14-4 after 18 to 24 hrs; outline: as §1
[5] = tested on: Staphylococcus aureus; experiment: Antibacterial activity against methicillin-sensitive Staphylococcus aureus 14-3 after 18 to 24 hrs; outline: as §1
[6] = tested on: Klebsiella pneumoniae; experiment: Antibacterial activity against ESBL-positive Klebsiella pneumoniae 14-17 after 18 to 24 hrs; outline: as §1
[7] = tested on: Klebsiella pneumoniae; experiment: Antibacterial activity against ESBL-positive Klebsiella pneumoniae 14-19 after 18 to 24 hrs; outline: as §1
[8] = tested on: Staphylococcus epidermidis; experiment: Antibacterial activity against methicillin-sensitive Staphylococcus epidermidis 14-2 after 18 to 24 hrs; outline: as §1
[9] = tested on: Staphylococcus epidermidis; experiment: Antibacterial activity against methicillin-resistant Staphylococcus epidermidis 14-39 after 18 to 24 hrs
[10] = tested on: Staphylococcus epidermidis; experiment: Antibacterial activity against methicillin-resistant Staphylococcus epidermidis 14-22 after 18 to 24 hrs
[11] = tested on: Escherichia coli; experiment: Antibacterial activity against ESBL-positive Escherichia coli 14-1 after 18 to 24 hrs; outline: as §1
[12] = tested on: Klebsiella pneumoniae; experiment: Antibacterial activity against Klebsiella pneumoniae 14-3 after 18 to 24 hrs; outline: as §1
[13] = tested on: Enterococcus faecium; experiment: Antibacterial activity against Enterococcus faecium 14-5 after 18 to 24 hrs; outline: as §1
[14] = tested on: Escherichia coli; experiment: Antibacterial activity against Escherichia coli 14-2 after 18 to 24 hrs; outline: as §1
[15] = tested on: Enterococcus faecalis; experiment: Antibacterial activity against Enterococcus faecalis 14-1 after 18 to 24 hrs; outline: as §1
[16] = tested on: Staphylococcus aureus; experiment: Antibacterial activity against methicillin-sensitive Staphylococcus aureus 14-2 after 18 to 24 hrs; outline: as §1
[17] = tested on: Enterococcus faecium; experiment: Antibacterial activity against Enterococcus faecium 14-1 after 18 to 24 hrs; outline: as §1
[18] = tested on: Escherichia coli; experiment: Antibacterial activity against Escherichia coli 14-1 after 18 to 24 hrs; outline: as §1
[19] = tested on: Escherichia coli; experiment: Antibacterial activity against ESBL-positive Escherichia coli 14-2 after 18 to 24 hrs; outline: as §1
[20] = tested on: Staphylococcus aureus; experiment: Antibacterial activity against methicillin-resistant Staphylococcus aureus 14-4 after 18 to 24 hrs
[21] = tested on: Staphylococcus aureus; experiment: Antibacterial activity against Staphylococcus aureus CMCC 26003 after 18 to 24 hrs; outline: as §1
[22] = tested on: Staphylococcus aureus; experiment: Antibacterial activity against methicillin-sensitive Staphylococcus aureus 14-1 after 18 to 24 hrs; outline: as §1
[23] = tested on: Klebsiella pneumoniae; experiment: Antibacterial activity against Klebsiella pneumoniae 14-4 after 18 to 24 hrs; outline: as §1
[24] = tested on: Klebsiella pneumoniae; experiment: Antibacterial activity against Klebsiella pneumoniae 14-1 after 18 to 24 hrs; outline: as §1
[25] = tested on: Klebsiella pneumoniae; experiment: Antibacterial activity against Klebsiella pneumoniae 14-2 after 18 to 24 hrs; outline: as §1
[26] = tested on: Staphylococcus epidermidis; experiment: Antibacterial activity against methicillin-resistant Staphylococcus epidermidis 14-37 after 18 to 24 hrs
[27] = tested on: Enterococcus faecalis; experiment: Antibacterial activity against Enterococcus faecalis 14-2 after 18 to 24 hrs; outline: as §1
[28] = tested on: Staphylococcus epidermidis; experiment: Antibacterial activity against methicillin-resistant Staphylococcus epidermidis 14-21 after 18 to 24 hrs
[29] = tested on: Staphylococcus aureus; experiment: Antibacterial activity against methicillin-resistant Staphylococcus aureus 14-5 after 18 to 24 hrs
[30] = tested on: Pseudomonas aeruginosa; experiment: Antibacterial activity against Pseudomonas aeruginosa 14-9 after 18 to 24 hrs; outline: as §1
[31] = tested on: Pseudomonas aeruginosa; experiment: Antibacterial activity against Pseudomonas aeruginosa 14-16 after 18 to 24 hrs; outline: as §1
[32] = tested on: Pseudomonas aeruginosa; experiment: Antibacterial activity against Pseudomonas aeruginosa ATCC 27853 after 18 to 24 hrs; outline: as §1
[33] = tested on: Klebsiella pneumoniae; experiment: Antibacterial activity against ESBL-positive Klebsiella pneumoniae 14-18 after 18 to 24 hrs; outline: as §1
[34] = tested on: Pseudomonas aeruginosa; experiment: Antibacterial activity against Pseudomonas aeruginosa 14-19 after 18 to 24 hrs; outline: as §1
[35] = tested on: Pseudomonas aeruginosa; experiment: Antibacterial activity against Pseudomonas aeruginosa 14-15 after 18 to 24 hrs; outline: as §1
[36] = tested on: Pseudomonas aeruginosa; experiment: Antibacterial activity against Pseudomonas aeruginosa 14-14 after 18 to 24 hrs; outline: as §1
[37] = tested on: Streptococcus pneumoniae; experiment: Antibacterial activity against Streptococcus pneumoniae ATCC 19615 after 18 to 24 hrs; outline: as §1
[38] = tested on: Escherichia coli; experiment: Antibacterial activity against Escherichia coli ATCC 25922 after 18 to 24 hrs; outline: as §1

NCC1CN(c2nc3c(cc2F)c(=O)c(C(=O)O)cn3[C@@H]2C[C@@H]2F)C/C1=N\OCc1ccccc1 (some centres undefined)
MIC90 [1]: 0.5 mg/L (≈ 1.03 µM)

C[C@H]1COc2c(N3CCN(C)CC3)c(F)cc3c(=O)c(C(=O)O)cn1c23.C[C@H]1COc2c(N3CCN(C)CC3)c(F)cc3c(=O)c(C(=O)O)cn1c23.O [LEVOFLOXACIN]
MIC [2]: 64 mg/L | MIC [3]: 32 mg/L | MIC [4]: 0.5 mg/L | MIC [5]: 0.125 mg/L | MIC [6]: 4 mg/L | MIC [7]: 64 mg/L | MIC [8]: 128 mg/L | MIC [9]: 64 mg/L | MIC [10]: 32 mg/L | MIC [11]: 2 mg/L | MIC [12]: 16 mg/L | MIC [13]: 64 mg/L | MIC [14]: 4 mg/L | MIC [15]: 128 mg/L | MIC [16]: 0.25 mg/L | MIC [17]: 16 mg/L | MIC [18]: 4 mg/L | MIC [19]: 8 mg/L | MIC [20]: 64 mg/L | MIC [21]: 0.125 mg/L | MIC [22]: 8 mg/L | MIC [23]: 8 mg/L | MIC [24]: 16 mg/L | MIC [25]: 8 mg/L | MIC [26]: 64 mg/L | MIC [27]: 1 mg/L | MIC [28]: 64 mg/L | MIC [29]: 8 mg/L

NNC(=O)c1ccncc1 [ISONIAZID]
MIC90 [1]: 0.049 mg/L (≈ 0.357 µM)

CO[C@H]1/C=C/O[C@@]2(C)Oc3c(C)c(O)c4c(O)c(c(/C=N/N5CCN(C)CC5)c(O)c4c3C2=O)NC(=O)/C(C)=C\C=C\[C@H](C)[C@H](O)[C@@H](C)[C@@H](O)[C@@H](C)[C@H](OC(C)=O)[C@@H]1C [RIFAMPIN]
MIC90 [1]: 0.05 mg/L (≈ 0.0608 µM)

COc1c(N2C[C@@H]3CCCN[C@@H]3C2)c(F)cc2c(=O)c(C(=O)O)cn(C3CC3)c12 [MOXIFLOXACIN]
MIC [2]: 8 mg/L (≈ 19.9 µM) | MIC [4]: < 0.008 mg/L | MIC [5]: < 0.008 mg/L | MIC [6]: 8 mg/L (≈ 19.9 µM) | MIC [7]: 64 mg/L (≈ 159 µM) | MIC [30]: 4 mg/L (≈ 9.96 µM) | MIC [8]: 32 mg/L (≈ 79.7 µM) | MIC [9]: 8 mg/L (≈ 19.9 µM) | MIC [31]: 8 mg/L (≈ 19.9 µM) | MIC [10]: 8 mg/L (≈ 19.9 µM) | MIC [12]: 32 mg/L (≈ 79.7 µM) | MIC [13]: 8 mg/L (≈ 19.9 µM) | MIC [15]: 32 mg/L (≈ 79.7 µM) | MIC [16]: 0.06 mg/L (≈ 0.149 µM) | MIC [17]: 8 mg/L (≈ 19.9 µM) | MIC [32]: 2 mg/L (≈ 4.98 µM) | MIC [33]: 1 mg/L (≈ 2.49 µM) | MIC [34]: 1 mg/L (≈ 2.49 µM) | MIC [20]: 16 mg/L (≈ 39.9 µM) | MIC [21]: 0.06 mg/L (≈ 0.149 µM) | MIC [22]: 4 mg/L (≈ 9.96 µM) | MIC [23]: 16 mg/L (≈ 39.9 µM) | MIC [35]: 16 mg/L (≈ 39.9 µM) | MIC [24]: 8 mg/L (≈ 19.9 µM) | MIC [25]: 16 mg/L (≈ 39.9 µM) | MIC [26]: 8 mg/L (≈ 19.9 µM) | MIC [27]: 0.5 mg/L (≈ 1.25 µM) | MIC [28]: 32 mg/L (≈ 79.7 µM) | MIC [36]: 16 mg/L (≈ 39.9 µM) | MIC [37]: 0.015 mg/L (≈ 0.0374 µM) | MIC [29]: 8 mg/L (≈ 19.9 µM)

O=C(O)c1cn(C2CC2)c2cc(N3CCNCC3)c(F)cc2c1=O [CIPROFLOXACIN]
MIC [2]: > 128 mg/L | MIC [4]: 0.5 mg/L (≈ 1.51 µM) | MIC [6]: 4 mg/L (≈ 12.1 µM) | MIC [7]: 64 mg/L (≈ 193 µM) | MIC [8]: > 128 mg/L | MIC [9]: 128 mg/L (≈ 386 µM) | MIC [10]: 128 mg/L (≈ 386 µM) | MIC [12]: 128 mg/L (≈ 386 µM) | MIC [13]: 128 mg/L (≈ 386 µM) | MIC [15]: 128 mg/L (≈ 386 µM) | MIC [16]: 0.25 mg/L (≈ 0.754 µM) | MIC [17]: 64 mg/L (≈ 193 µM) | MIC [33]: 0.25 mg/L (≈ 0.754 µM) | MIC [20]: > 128 mg/L | MIC [23]: 32 mg/L (≈ 96.6 µM) | MIC [24]: 32 mg/L (≈ 96.6 µM) | MIC [25]: 16 mg/L (≈ 48.3 µM) | MIC [26]: 128 mg/L (≈ 386 µM) | MIC [27]: 1 mg/L (≈ 3.02 µM) | MIC [28]: 64 mg/L (≈ 193 µM) | MIC [37]: 2 mg/L (≈ 6.04 µM) | MIC [38]: < 0.008 mg/L
